An excerpt weighted towards active compounds, which were near 2.9% of everything screened.
SIRT5 inh: inhibitors of human sirtuin-5 desuccinylase; Purified SirT5, succinyl-peptide AMC, trypsin-coupled fluorescence; inhibition, % at 15 µM; actives 1.1% (n = 330,000); in the data active means inhibition above about 15%
Target sequence (Q9NXA8 whole entry, looked up): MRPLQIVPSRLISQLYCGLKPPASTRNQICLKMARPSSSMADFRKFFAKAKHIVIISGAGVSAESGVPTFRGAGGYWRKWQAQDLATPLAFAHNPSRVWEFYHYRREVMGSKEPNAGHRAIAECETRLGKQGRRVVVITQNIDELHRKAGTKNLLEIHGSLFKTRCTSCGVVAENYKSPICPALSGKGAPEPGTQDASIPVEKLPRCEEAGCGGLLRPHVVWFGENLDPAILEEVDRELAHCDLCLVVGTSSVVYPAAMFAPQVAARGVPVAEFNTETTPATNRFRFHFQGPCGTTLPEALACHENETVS
S100A4 inh HTS: blocks human S100A4 binding to myosin IIA peptide; AID 652163; inhibition, % at 10.7 µM; S100A4/TAMRA-MyoIIA peptide fluorescence polarization; actives 0.14% (n = 360,000);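 active means mean inhibition of at least 70% across replicates, with every replicate also reaching that level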
Target sequence (P26447 whole entry, looked up): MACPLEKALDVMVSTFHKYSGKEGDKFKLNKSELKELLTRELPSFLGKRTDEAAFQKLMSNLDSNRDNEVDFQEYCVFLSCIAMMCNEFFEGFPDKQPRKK
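Material: S100A4 monomer protein | Medium: HEPES pH 7.2 with CaCl2, KCl, NaCl, DTT, Triton | Reagent: Labelled myosin peptide probe, 5 nM | Doses: One dose per compound | Times: 5 min incubation before reading | Benchmarks: Neutral control DMSO, positive control TFP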
DENV2 CPE rescue: inhibitors of DENV2 cytopathic effect; DENV2-infected cells, cytopathic effect rescue, plate reader; CPE inhibition, % at 9.99 µM; actives 1.7% (n = 350,000); in the data active means CPE inhibition above about 20%, passing the limit was not always enough; tested in BHK-21 cells;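 further: 0% = median of neutral control wells and 100% = median of positive control wells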
CAL PDZ FP-1: CAL PDZ (human) peptide binding inhibition | inhibition, % at 24.9 µM | Q9HD26 | actives 0.92% (n = 300,000) | purified CAL PDZ, TMR-peptide fluorescence polarization, 1 h;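 active means mean inhibition of at least 30% with at least half of replicates also reaching 30%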;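 further: 0% = DMSO neutral control and 100% = excess unlabeled competitor peptide PRC23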
CAL PDZ FP-2: inhibitors of human CAL PDZ peptide binding; Q9HD26; AID 504414; actives 0.02% (n = 330,000); inhibition, % at 20 µM; purified CAL PDZ, TMR-peptide fluorescence polarization, 1 h;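 active means highest replicate inhibition of at least 40%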;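 further: plate controls were DMSO neutral control wells for no effect and unlabeled competitor peptide control wells for full effect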
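material = purified tagged CAL PDZ domain construct (CerCALP) | buffer or medium = sodium phosphate/NaCl buffer pH 7.4 with TCEP, IgG, Thesit | reagent = TMR-labelled reporter peptide T*-PRC34 bound in PDZ groove | incubation = 1 h room-temperature incubation prior to read | measured by = fluorescence polarization (mP) | evaluation = percent inhibition from loss of millipolarization | control set = unlabelled peptide and DMSO controls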
ERAP1 HTS inh: blocks human ERAP1 aminopeptidase activity | Q9NZ08 | recombinant ERAP1, Leu-AMC fluorescence, 60 min | inhibition, % at 10.7 µM | actives 0.15% (n = 340,000);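 active means mean replicate inhibition of at least 30%, or all replicates individually reaching that 30% level; inactive means mean below 30% and not every replicate reaching it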;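 further: 0% = neutral control wells and 100% = L-leucinethiol positive control wells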
* hit, by the source's call; ? = inconclusive; · = no result shown; ! = not active in a repeat.

SMILES	SIRT5 inh	S100A4 inh HTS	DENV2 CPE rescue	CAL PDZ FP-1	CAL PDZ FP-2	ERAP1 HTS inh
CCCC#Cc1ccc2c(c1)O[C@H](CN(C)C(=O)COC)[C@@H](C)CN([C@H](C)CO)S2(=O)=O	-4.9	-6.8	23.1*	·	·	1.9
O=C(CC(F)(F)F)N1C[C@H]2[C@@H](c3ccccc31)[C@@H](CO)N2C(=O)C1CCCC1	-0.8	-4.8	-0.2	·	·	-0.9
C[C@@H]1CN([C@H](C)CO)C(=O)c2cc(N(C)C)ccc2O[C@H]1CN(C)Cc1ccc2c(c1)OCO2	-3.2	-3.2	-8.8	·	·	-0.6
COc1ccccc1S(=O)(=O)N[C@@H]1CC[C@@H](CCn2cc(C3CC3)nn2)O[C@H]1CO	3.4	-0.7	0.6	·	·	-0.5
COC(=O)[C@H](Cc1c[nH]c2ccccc12)NC(=O)NCc1ccc(OC)c(OC)c1	30.0*	3.2	-5.9	-0.5	-0.9	-3.0
COCCCNc1c2c3c(cccc3[nH]c1=O)C(=O)c1ccccc1-2	5.2	126.6*	-16.6	·	7.5	2.1
CCc1cc(=O)oc2cc(OCC(=O)NC3CC(C)(C)NC(C)(C)C3)ccc12	-2.1	2.1	35.7*	-5.0	-2.0	-4.7
CCCC#Cc1ccc2c(c1)O[C@H](CN(C)C(=O)C1CCC1)[C@H](C)CN([C@H](C)CO)S2(=O)=O	0.7	4.3	36.2*	·	·	0.3
CC(=O)N1CCCCN2[C@@H](CO)[C@@H](c3ccc(C#Cc4ccccc4F)cc3)[C@@H]2C1	-1.9	5.0	58.9*	·	·	1.2
CCCN1CCC(=O)N([C@H](CSc2ccccc2)Cc2ccccc2)CC1	·	-2.4	48.5*	-4.6	-3.0	·
CC(C)NC(=O)Nc1ccc2c(c1)CC(=O)N([C@H](C)CO)C[C@H](C)[C@H](CN(C)Cc1ccccc1)O2	-2.3	-4.0	11.3	·	·	-0.4
COc1ccc(-c2ccc([C@@H]3[C@H](CO)N4CCCCN(C(=O)NC(C)C)C[C@@H]34)cc2)cc1	0.3	-0.6	63.9*	·	·	3.0
O=C(c1cccc(F)c1)N1CC[C@@H]2[C@H](CO)Nc3ccc(-c4ccc(F)cc4)cc3[C@@H]21	5.4	-9.8	15.0	·	·	0.7
CNC[C@@H]1Oc2ccc(NC(=O)C3CCCCC3)cc2CC(=O)N([C@@H](C)CO)C[C@@H]1C	-0.8	-7.7	0.2	·	·	-1.4
CCC(=O)N[C@@H]1CC[C@H](CCNC(=O)Nc2ccc(C(F)(F)F)cc2)O[C@@H]1CO	-0.3	9.1	2.4	·	·	-1.0
C[C@@H]1CN([C@@H](C)CO)C(=O)Cc2cc(NC(=O)CCC(F)(F)F)ccc2O[C@@H]1CN(C)Cc1ccc(C(F)(F)F)cc1	-1.0	-2.9	-3.5	·	·	-0.8
CC(CNC(=O)[C@H]1O[C@@H](n2cnc3c(=O)[nH]c(N)nc32)[C@H](O)[C@@H]1O)c1ccccc1 (some centres undefined)	0.3	-3.2	67.9*	·	·	-0.4
O=C(CCNC(=O)c1ccco1)NCCc1ccc(Cl)cc1	0.4	-3.7	-1.5	-2.4	-2.1	4.1
O=C(NCc1ccc(Cl)cc1)c1ccc2c(=O)n(CC3CCCO3)c(=S)[nH]c2c1 (centres undefined)	16.0*	-2.7	-3.1	1.2	-0.7	2.6
O=C(NCC[C@@H]1CC[C@H](NS(=O)(=O)c2ccccc2)[C@@H](CO)O1)c1cc(Cl)cc(Cl)c1	4.0	33.1	1.6	·	·	0.1
CC(C)NC(=O)N(C)C[C@H]1Oc2c(NS(=O)(=O)c3ccccc3)cccc2C(=O)N([C@@H](C)CO)C[C@@H]1C	-0.4	-4.3	?	·	·	2.0
CC1Cc2ccccc2N1S(=O)(=O)c1cccc(C(=O)NC2CC2)c1 (centres undefined)	·	·	·	-3.2	-1.0	·
Oc1c(N=Nc2nn[nH]n2)ccc2ccccc12	5.9	37.8	68.7*	·	·	-0.6
O=C(C1CCOCC1)N1CC[C@@H]2[C@H](CO)Nc3ccc(-c4cccc(F)c4)cc3[C@@H]21	-2.3	10.4	?	·	·	-0.3
CCn1cc(C(=O)NC(C)CCc2ccccc2)c(=O)c2cc(S(=O)(=O)N(C)C)ccc21 (centres undefined)	-2.8	-3.1	50.6*	-1.4	-1.2	0.0
SMILES	SIRT5 inh	S100A4 inh HTS	DENV2 CPE rescue	CAL PDZ FP-1	CAL PDZ FP-2	ERAP1 HTS inh
COc1ccc(CC(=O)Nc2ccc(S(=O)(=O)N3CCN(C)CC3)cc2)cc1	18.4*	-10.7	-3.8	-4.8	-0.4	3.2
O=C(C[C@H]1CC[C@H]2[C@@H](COC[C@H](O)CN2C(=O)Nc2ccccc2)O1)NCCc1ccncc1	-0.2	4.0	52.8*	·	·	-1.5
O=C(C[C@@H]1CC[C@@H]2[C@H](COC[C@@H](O)CN2C(=O)c2ccccc2)O1)NCCCN1CCOCC1	·	·	-2.2	·	·	·
CCNC(=O)[C@H]1[C@H](CO)[C@H]2Cn3c(ccc(-c4ccc(OC)cc4)c3=O)[C@@H]1N2CC1CC1	-30.6	3.7	-1.6	·	·	·
Cc1noc(C)c1S(=O)(=O)N(C)C[C@H]1Oc2ccc(NS(=O)(=O)c3cn(C)cn3)cc2C(=O)N([C@H](C)CO)C[C@H]1C	2.2	20.7	-3.5	·	·	-4.3
CN(Cc1cccc(F)c1)C(=O)c1ccc(NS(=O)(=O)c2ccc3[nH]c(=O)[nH]c3c2)cc1	-2.7	-8.9	2.2	-3.8	-4.0	0.8
CSc1nc2c(c(=O)[nH]1)C(c1cccs1)C1=C(CCCC1=O)N2 (centres undefined)	·	·	·	31.9*	-0.8	·
O=C(C[C@@H]1C=C[C@@H](NC(=O)Nc2ccccc2F)[C@@H](CO)O1)NCc1ccccc1	0.2	2.7	20.5	·	·	-10.7
Cc1nc2c(n1O)CCC/C2=N\O	·	·	·	-1.7	-0.3	·
CCOC(=O)C(C)OC(=O)C1=C(C)NC(=O)NC1c1ccc2c(c1)OCO2 (centres undefined)	20.2*	-9.3	1.3	-2.7	-0.1	1.2
Cc1cccc(-c2ccc([C@H]3[C@@H](CO)N4CCCCN(S(=O)(=O)c5cccs5)C[C@@H]34)cc2)c1	11.2	-23.8	-2.7	·	·	-2.3
CCS(=O)(=O)N1CC2(C1)[C@H](c1ccccc1)[C@@H](CO)N2C(=O)C1CC1	-0.8	-3.6	22.6*	·	·	0.3
O=C(Cn1cnc2ccccc2c1=O)Nc1ccc(S(=O)(=O)N2CCCC2)cc1	16.4*	2.8	·	-3.7	·	-0.4
O=S(=O)(NCC[C@H]1CC[C@H](NS(=O)(=O)c2cccc(F)c2)[C@@H](CO)O1)c1cccc(F)c1	4.7	5.1	7.2	·	·	-1.4
O=C(O)CCC1(CCC(=O)O)CCCC(CCC(=O)O)(CCC(=O)O)C1=O	-1.6	-1.7	-6.4	79.9*	0.2	-1.2
COc1cc(CN2CC3(CCN(C(=O)CN4CCOCC4)CC3)c3c(n(C)c4cc(OC)ccc34)[C@@H]2CO)cc(OC)c1	7.8	1.1	-9.2	·	·	3.1
OC[C@H]1[C@@H](c2ccc(C#Cc3cccnc3)cc2)[C@@H]2CN(Cc3ccccc3F)CCCCN12	-2.7	10.0	-23.5	·	·	-0.9
Cc1ccc(S(=O)(=O)NNC(=O)c2c(O)c3ccccc3[nH]c2=O)cc1	17.1*	-4.3	1.4	-0.7	-1.7	1.5
